Measurements published in ChEMBL document CHEMBL1129690, “Design, synthesis, and structure-activity relationship studies of novel 1-[(1-acyl-4-piperidyl)methyl]-1H-2- methylimidazo[4,5-c]pyridine derivatives as potent, orally active platelet-activating factor antagonists” (J Med Chem, 1996).

Tests used:
Rattus norvegicus = assay: Dose required to reduce the lowering of the arterial blood pressure caused by PAF by 50% after intravenous administration in rats; type: functional; details: read-out: ID50 (the source's name)
Method in brief: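 Rats with both femoral veins catheterized, one for test compound and one for PAF (0.5 µg/kg). Compound given iv in saline (1 mL/kg) 3 min before PAF. Blood pressure monitored; % inhibition of hypotension calculated versus controls. ID50 from linear regression of at least four doses, each the mean of two or more independent experiments.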

Oryctolagus cuniculus = species on record: Oryctolagus cuniculus; assay: Concentration required to inhibit PAF-induced maximum platelet aggregation in rabbit platelet-rich plasma; type: functional
Method in brief: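 PRP prepared by centrifugation at 250g, 10 min, 4 °C, and diluted with platelet-poor plasma (3000g, 10 min) to 3.5 × 10⁵ platelets/mm³. Aggregation triggered by C-18-PAF at 1.5 × 10^-8 M and read on a dual-channel aggregometer. IC50 from linear regression of at least four points, each the mean of one to three independent experiments.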

Mus musculus [1] = assay: Compound after an intravenous dose of 0.03 mg/Kg was tested for the inhibition of PAF-induced mortality in mice; type: functional
Method in brief: (§1)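 Male Swiss mice, 22-26 g, groups of 10. Test article given iv (10 mL/kg, saline vehicle) 5 min before, or po (20 mL/kg, 1% Tween 80) 60 min before, tail-vein C-18-PAF 100 µg/kg plus propranolol 1 mg/kg. Mortality scored 2 h after PAF; % inhibition vs vehicle controls. ID50 by linear regression, ≥4 points.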

Mus musculus [2] = assay: Dosage required to inhibit PAF-induced mortality in mice by 50% through intravenous route; type: functional; details: read-out: ID50 (the source's name); method in brief: as §1
Mus musculus [3] = assay: Dosage required to inhibit PAF-induced mortality in mice by 50% through oral administration; type: functional; details: read-out: ID50 (the source's name); method in brief: as §1
Mus musculus [4] = assay: Percentage of inhibition by the compound against PAF-induced mortality in mice 5 hr after intravenous administration of 1 mg/Kg; type: functional
Method in brief: (§2)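 Male Swiss mice given single 1 mg/kg iv dose at time 0. C-18-PAF 100 µg/kg plus propranolol 1 mg/kg injected by lateral tail vein at later times (10-40 mice/time). Deaths scored 2 h after PAF. Percentage inhibition of mortality vs vehicle (saline) controls recorded at each time.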

Canis familiaris [5] = assay: Inhibition of PAF-induced platelet aggregation in whole blood obtained after 6 hr from dog injected with an intravenous dose of 1 mg/Kg of compound; type: functional, Canis lupus familiaris
Method in brief: (§3)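 Male Beagle dogs (8-12 kg) dosed once at 1 mg/kg iv. Venous blood drawn before dosing and at 4 and 6 h, anticoagulated with 3.8% citrate (1:9) and diluted 1:1 in saline.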

Canis familiaris [6] = assay: Inhibition of PAF-induced platelet aggregation in whole blood obtained after 4 hr from dog injected with an intravenous dose of 1 mg/Kg of compound; type: functional, Canis lupus familiaris; method in brief: as §3
Mus musculus [7] = assay: Percentage of inhibition by the compound against PAF-induced mortality in mice 7 hr after intravenous administration of 1 mg/Kg; type: functional; method in brief: as §2
Mus musculus [8] = assay: Percentage of inhibition by the compound against PAF-induced mortality in mice 3 hr after intravenous administration of 1 mg/Kg; type: functional; method in brief: as §2

Structure (SMILES) | ED50 (Rattus norvegicus) | IC50 (Oryctolagus cuniculus) | inhibition in vivo at 0.03 mg/kg (Mus musculus [1]) | ED50 (Mus musculus [2]) | ED50 (Mus musculus [3]) | inhibition in vivo at 1 mg/kg (Mus musculus [4]) | Inhibition (Canis familiaris [5]) | Inhibition (Canis familiaris [6]) | inhibition in vivo at 1 mg/kg (Mus musculus [7]) | inhibition in vivo at 1 mg/kg (Mus musculus [8])
CCOC(=O)C(CC(=O)N1CCC(Cn2c(C)nc3cnccc32)CC1)c1ccccc1 (centres undefined) | 0.17 mg/kg | 12 nM | 45% |  |  |  |  |  |  | 
Cc1nc2cnccc2n1CC1CCN(C(=O)NC(c2ccccc2)c2ccccc2)CC1 | 0.14 mg/kg | 8.1 nM |  | > 0.03 mg/kg | > 1 mg/kg |  |  |  |  | 
COC(=O)NC(CC(=O)N1CCN(C(C#N)c2cccnc2C)CC1)c1ccccc1 (centres undefined) | 0.015 mg/kg | 41 nM |  | 0.0055 mg/kg | 0.044 mg/kg |  |  |  |  | 
CC/C(=C\C(=O)N1CCC(Cn2c(C)nc3cnccc32)CC1)c1ccccc1 | 0.0054 mg/kg | 13 nM | 50% |  | > 1 mg/kg |  |  |  |  | 
Cc1nc2cnccc2n1CC1CCN(C(=O)CC(C)(C)c2ccccc2)CC1 |  | 6.7 nM |  | 0.0027 mg/kg | 1 mg/kg | 88% | 100% | 100% | 50% | 
Cc1nc2cnccc2n1CC1CCN(C(=O)CNC(c2ccccc2)c2ccccc2)CC1 | 0.067 mg/kg | 13 nM |  | 0.0041 mg/kg | 1 mg/kg |  |  |  |  | 
Cc1nc2cnccc2n1CC1CCN(C(=O)CC(C)c2ccccc2)CC1 (centres undefined) |  | 12 nM |  | 0.003 mg/kg | 1 mg/kg |  |  |  |  | 
COC(=O)NC(CC(=O)N1CCC(Cn2c(C)nc3cnccc32)CC1)c1ccccc1 (centres undefined) | 0.035 mg/kg | 12 nM |  | 0.0027 mg/kg | 0.1 mg/kg |  |  |  |  | 
CCOC(=O)[C@H](NC(=O)N1CCC(Cn2c(C)nc3cnccc32)CC1)c1ccccc1 | 0.069 mg/kg | 150 nM |  | 0.02 mg/kg | > 1 mg/kg |  |  |  |  | 
Cc1ncccc1C(C#N)N1CCN(C(=O)CNC(c2ccccc2)c2ccccc2)CC1 (centres undefined) | 0.021 mg/kg | 40 nM |  | 0.009 mg/kg | 0.3 mg/kg | 15% |  | 39% |  | 30%
Cc1nc2cnccc2n1CC1CCN(C(=O)CCc2ccccc2)CC1 | > 5 mg/kg | 60 nM |  | 0.013 mg/kg | > 1 mg/kg |  |  |  |  | 
Cc1nc2cnccc2n1CC1CCN(C(=O)N[C@H](C)c2ccccc2)CC1 |  | 13 nM |  | 0.0047 mg/kg | 1 mg/kg | 56% | 77% | 100% | 22% | 
Cc1nc2cnccc2n1CC1CCN(C(=O)CC(O)(c2ccccc2)C(F)(F)F)CC1 (centres undefined) |  | 36 nM |  | 0.0029 mg/kg | 0.032 mg/kg | 90% |  |  | 70% | 
COC(=O)NC(CC(=O)N1CCC(n2c(C)nc3cnccc32)CC1)c1ccccc1 (centres undefined) | 0.56 mg/kg | 1300 nM |  |  |  |  |  |  |  | 
Cc1nc2cnccc2n1CC1CCN(C(=O)N[C@@H](C)c2ccccc2)CC1 | 0.21 mg/kg | 41 nM | 45% |  | > 1 mg/kg |  |  |  |  | 
Cc1nc2cnccc2n1CC1CCN(C(=O)C=C(c2ccccc2)c2ccccc2)CC1 | 0.011 mg/kg | 240 nM |  | 0.0037 mg/kg | > 1 mg/kg |  |  |  |  | 

Structure (SMILES) | ED50 (Rattus norvegicus) | IC50 (Oryctolagus cuniculus) | inhibition in vivo at 0.03 mg/kg (Mus musculus [1]) | ED50 (Mus musculus [2]) | ED50 (Mus musculus [3]) | inhibition in vivo at 1 mg/kg (Mus musculus [4]) | Inhibition (Canis familiaris [5]) | Inhibition (Canis familiaris [6]) | inhibition in vivo at 1 mg/kg (Mus musculus [7]) | inhibition in vivo at 1 mg/kg (Mus musculus [8])
CCOC(=O)[C@H](CC(C)C)N(C)S(=O)(=O)c1ccc(Cn2c(C)nc3cnccc32)cc1 [LEXIPAFANT] | 0.0037 mg/kg | 3.6 nM |  | 0.0021 mg/kg | 0.11 mg/kg | 95% | 100% | 100% | 56% | 100%
CCOC(=O)[C@H](CC(C)C)NC(=O)N1CCC(Cn2c(C)nc3cnccc32)CC1 | 0.03 mg/kg | 12 nM |  | 0.0027 mg/kg | > 1 mg/kg |  |  |  |  | 
Cc1nc2cnccc2n1CC1CCN(C(=O)NC2(c3ccccc3)CC2)CC1 |  | 17 nM |  | 0.002 mg/kg | 0.3 mg/kg |  |  |  |  | 
Cc1nc2cnccc2n1CC1CCN(C(=O)CC(C)(O)c2ccccc2)CC1 (centres undefined) |  | 6.9 nM |  | 0.0029 mg/kg | 1 mg/kg | 80% | 43% | 59% | 60% | 
COc1ccccc1N(C)CC(=O)N1CCC(Cn2c(C)nc3cnccc32)CC1 | 0.063 mg/kg | 14 nM |  | 0.0066 mg/kg | > 1 mg/kg | 90% | 87% | 100% | 70% | 
CCOC[C@@H](NC(=O)N1CCC(Cn2c(C)nc3cnccc32)CC1)c1ccccc1 |  | 17 nM |  | 0.01 mg/kg | 1 mg/kg |  |  |  |  | 
Cc1nc2cnccc2n1CC1CCN(C(=O)CN(C)c2ccccc2)CC1 | 0.31 mg/kg | 23 nM |  | > 0.03 mg/kg | > 1 mg/kg |  |  |  |  | 
COc1ccccc1CCC(=O)N1CCC(Cn2c(C)nc3cnccc32)CC1 | 0.045 mg/kg | 15 nM |  | 0.0033 mg/kg | > 1 mg/kg |  |  |  |  | 
Cc1nc2cnccc2n1C1CCN(C(=O)CC(c2ccccc2)c2ccccc2)CC1 | 0.41 mg/kg | 100 nM |  |  | > 3 mg/kg |  |  |  |  | 
N#CC(c1cccnc1)C1CCN(C(=O)CNC(c2ccccc2)c2ccccc2)CC1 (centres undefined) | 0.03 mg/kg | 24 nM |  |  | 2.6 mg/kg |  |  |  |  | 
COC/C(=C\C(=O)N1CCC(Cn2c(C)nc3cnccc32)CC1)c1ccccc1 | 0.022 mg/kg | 18 nM |  | 0.0079 mg/kg | > 1 mg/kg |  |  |  |  | 
Cc1nc2cnccc2n1CC1CCN(C(=O)CC(c2ccccc2)c2ccccc2)CC1 |  | 7.6 nM |  | 0.0008 mg/kg | 0.092 mg/kg | 100% | 100% | 100% | 100% | 100%
Cc1nc2cnccc2n1CC1CCN(C(=O)CC(O)(c2ccccc2)c2ccccc2)CC1 | 0.013 mg/kg | 640 nM |  | 0.03 mg/kg | 0.03 mg/kg |  |  |  |  | 
Cc1nnc2n1-c1sc(CCC(=O)N3CCOCC3)cc1C(c1ccccc1Cl)=NC2 [APAFANT] | 0.17 mg/kg | 91 nM |  | 0.084 mg/kg | 1.24 mg/kg | 27% | 55% | 100% | 31% | 55%
Cc1nc2cnccc2n1CC1CCN(C(=O)OCC2(c3ccccc3)CC2)CC1 |  | 35 nM |  | 0.012 mg/kg | > 1 mg/kg |  |  |  |  | 
CCCC(CC(=O)N1CCC(Cn2c(C)nc3cnccc32)CC1)c1ccccc1 (centres undefined) |  | 11 nM |  | 0.01 mg/kg | 1 mg/kg |  |  |  |  | 
